Consider 31 compounds from ChEMBL document CHEMBL2040792, “New chromene scaffolds for adenosine A(2A) receptors: synthesis, pharmacology and structure-activity relationships” (Eur J Med Chem, 2012).

Holding throughout (type): cell-based
Assay [1] has as its target T1, Adenosine receptor A1 (Homo sapiens) (UniProt P30542).
T1 sequence (whole entry): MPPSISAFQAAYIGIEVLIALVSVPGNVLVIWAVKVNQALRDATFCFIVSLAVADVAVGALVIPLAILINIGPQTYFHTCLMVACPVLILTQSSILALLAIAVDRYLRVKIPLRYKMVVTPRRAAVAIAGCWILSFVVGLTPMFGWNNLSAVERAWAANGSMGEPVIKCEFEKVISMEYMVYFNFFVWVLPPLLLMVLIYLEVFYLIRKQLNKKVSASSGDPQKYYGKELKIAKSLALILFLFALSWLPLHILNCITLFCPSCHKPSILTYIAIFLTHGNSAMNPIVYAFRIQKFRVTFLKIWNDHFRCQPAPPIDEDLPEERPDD
The assay is described as follows: Displacement of [3H]DPCPX from human adenosine A1 receptor expressed in CHO cells at 10 uM after 60 mins by beta scintillation counting. In a few lines: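 CHO-A1 membranes (15 µg protein) in Hepes/NaCl/MgCl2 buffer with adenosine deaminase, pH 7.4. Test compound at 10 µM with 2 nM [3H]DPCPX, 60 min at 25 °C, in duplicate. Nonspecific binding with 10 µM (R)-PIA. Percent inhibition read after filtration.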

Assay [2] has as its target T2, Adenosine receptor A2a (Homo sapiens, UniProt P29274). The assay is described as follows: Displacement of [3H]ZM241385 from human adenosine A2A receptor expressed in human HeLa cells at 10 uM after 30 mins by beta scintillation counting. In a few lines:
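Single-point screen at 10 µM on HeLa-A2A membranes (10 µg protein), Tris/EDTA/MgCl2 buffer with adenosine deaminase, pH 7.4. 3 nM [3H]ZM241385, 30 min at 25 °C, in duplicate. Nonspecific binding with 50 µM NECA. Percent inhibition.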

Assay [3] deals with T3, Adenosine receptor A2b (Homo sapiens) (UniProt P29275).
T3 sequence (whole entry): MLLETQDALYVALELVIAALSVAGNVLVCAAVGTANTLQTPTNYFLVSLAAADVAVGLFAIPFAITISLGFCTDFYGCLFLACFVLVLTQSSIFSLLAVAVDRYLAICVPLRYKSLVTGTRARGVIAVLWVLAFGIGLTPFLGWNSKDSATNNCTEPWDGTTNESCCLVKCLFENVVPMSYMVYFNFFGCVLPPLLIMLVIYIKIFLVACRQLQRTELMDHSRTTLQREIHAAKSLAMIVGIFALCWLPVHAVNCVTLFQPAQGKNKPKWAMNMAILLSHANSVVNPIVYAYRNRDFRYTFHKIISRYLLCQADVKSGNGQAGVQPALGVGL
The assay is described as follows: Displacement of [3H]DPCPX from human adenosine A2B receptor expressed in HEK293 cells at 10 uM after 30 mins by beta scintillation counting. In a few lines:
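Percent inhibition at 10 µM in HEK-293-A2B membranes (18 µg protein), pH 6.5 Tris buffer with benzamidine, bacitracin and adenosine deaminase. 35 nM [3H]DPCPX, 30 min at 25 °C, in duplicate. Nonspecific binding with 400 µM NECA.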

In assay [4] the target is T4, Adenosine receptor A3 (Homo sapiens) (UniProt P0DMS8).
T4 sequence (whole entry): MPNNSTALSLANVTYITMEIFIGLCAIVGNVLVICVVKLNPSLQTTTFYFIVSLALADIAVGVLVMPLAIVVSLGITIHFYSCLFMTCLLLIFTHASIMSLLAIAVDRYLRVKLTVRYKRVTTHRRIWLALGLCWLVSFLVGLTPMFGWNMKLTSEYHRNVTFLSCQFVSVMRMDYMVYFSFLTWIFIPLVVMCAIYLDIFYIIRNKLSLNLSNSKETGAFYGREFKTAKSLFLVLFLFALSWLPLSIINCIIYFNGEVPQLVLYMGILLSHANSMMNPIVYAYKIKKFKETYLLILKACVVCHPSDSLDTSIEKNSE
The assay is described as follows: Displacement of [3H]NECA from human adenosine A3 receptor expressed in human HeLa cells at 10 uM after 180 mins by beta scintillation counting. In short, it runs like this: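 HeLa-A3 membranes (90 µg protein) in 50 mM Tris-HCl, 1 mM EDTA, 5 mM MgCl2, 2 UI/mL adenosine deaminase, pH 7.4. Test compound at 10 µM with 30 nM [3H]NECA, 180 min at 25 °C, in triplicate. Nonspecific binding with 100 µM (R)-PIA. Percent inhibition read after GF/B filtration.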

Assay [5] concerns the target T2, Adenosine receptor A2a. The assay is described as follows: Displacement of [3H]ZM241385 from human adenosine A2A receptor expressed in human HeLa cells after 30 mins by beta scintillation counting. In a few lines:
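HeLa-A2A membranes (10 µg protein) in 50 mM Tris-HCl, 1 mM EDTA, 10 mM MgCl2, 2 UI/mL adenosine deaminase, pH 7.4, with 3 nM [3H]ZM241385. Nonspecific binding with 50 µM NECA. Incubated 30 min at 25 °C, in duplicate. Six concentrations (10 nM-100 µM); IC50 by nonlinear regression, converted to Ki by Cheng-Prusoff.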

T2 sequence (P29274 whole entry): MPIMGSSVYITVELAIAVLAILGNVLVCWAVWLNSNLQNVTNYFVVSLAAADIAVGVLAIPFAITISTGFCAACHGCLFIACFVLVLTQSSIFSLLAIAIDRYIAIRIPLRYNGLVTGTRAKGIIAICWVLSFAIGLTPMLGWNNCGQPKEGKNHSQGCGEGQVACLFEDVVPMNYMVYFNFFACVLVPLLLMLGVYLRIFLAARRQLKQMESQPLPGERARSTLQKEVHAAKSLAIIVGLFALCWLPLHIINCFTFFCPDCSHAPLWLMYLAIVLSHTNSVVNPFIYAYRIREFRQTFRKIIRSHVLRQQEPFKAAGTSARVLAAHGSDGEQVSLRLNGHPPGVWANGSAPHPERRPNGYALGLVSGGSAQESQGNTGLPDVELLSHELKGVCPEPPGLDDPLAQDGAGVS

Consider `CCC(CO)NC(=O)c1cc2cccc(OC)c2oc1=N` (stereo not drawn), for which the inhibition in assay [1] was 24%; at Adenosine receptor A2a [2], 66%; in assay [3] it was 39%; in assay [4] it was 6%.

On to `COc1cc(Br)cc2cc(C(=O)NCCCO)c(=N)oc12`, for which the inhibition in assay [1] amounted to 31%; at Adenosine receptor A2a [2], 16%; in assay [3], 30%; in assay [4] it was 23%.

Regarding `COc1cccc2cc(C(=O)NC(CO)(CO)CO)c(=N)oc12`, the inhibition in assay [1] came out at 19%; at Adenosine receptor A2a [2] it was 24%; in assay [3], 28%; in assay [4], 18%.

With `COc1cccc2cc(C(=O)NCC(=O)O)c(=O)oc12`, the inhibition in assay [1] was 27%; at Adenosine receptor A2a [2], 13%; in assay [3] it was 35%; in assay [4], 15%.

As for `COc1cccc2cc(C(=O)Nc3c(C#N)ncn3-c3ccc(C#N)cc3)c(=N)oc12`, the inhibition in assay [1] worked out at 18%; on Adenosine receptor A2a [2], 41%; in assay [3], 10%; in assay [4], 1%.

Consider `COc1cccc2cc(C(=O)NCCO)c(=O)oc12`, for which the inhibition came to 12% in assay [1], 1% on Adenosine receptor A2a [2], 7% in assay [3] and 1% in assay [4].

Regarding `COCCNC(=O)c1cc2cccc(OC)c2oc1=O`, the inhibition in assay [1] stood at 45%; at Adenosine receptor A2a [2], 65%; in assay [3], 18%; in assay [4], 0%.

As to `O=C(O)CNC(=O)c1cc2ccccc2oc1=O`, the inhibition is 1% in assay [1], 2% on Adenosine receptor A2a [2], 9% in assay [3] and 0% in assay [4].

Take `COc1cccc2cc(C(=O)N[C@@H](CO)C(=O)O)c(=O)oc12`: the inhibition came to 12% in assay [1], 6% on Adenosine receptor A2a [2], 24% in assay [3] and 3% in assay [4].

Consider `O=C(NC1CCCC1)c1cc2ccccc2oc1=O`, for which the inhibition in assay [1] came to 16%; at Adenosine receptor A2a [2], 1%; in assay [3], 18%; in assay [4], 20%.

Take `COc1cccc2cc(C(=O)NCC(O)CO)c(=O)oc12` (stereo not drawn): the inhibition in assay [1] worked out at 14%; at Adenosine receptor A2a [2] it was 7%; in assay [3], 25%; in assay [4], 1%.

In the case of `O=C(NCCCO)c1cc2cccc(O)c2oc1=O`, the inhibition was determined as 18% in assay [1], 1% on Adenosine receptor A2a [2], 24% in assay [3] and 8% in assay [4].

`N=c1oc2ccc(Br)cc2cc1C(=O)NCCO`: the inhibition amounted to 26% in assay [1], 6% on Adenosine receptor A2a [2], 15% in assay [3] and 0% in assay [4].

For the compound `N=c1oc2ccc(Br)cc2cc1C(=O)NCCCO`, the inhibition in assay [1] was found to be 32%; at Adenosine receptor A2a [2], 14%; in assay [3] it was 25%; in assay [4] it was 17%.

`CCC(CO)NC(=O)c1cc2cc(Br)ccc2oc1=N` (stereo not drawn): the inhibition was found to be 20% in assay [1], 3% on Adenosine receptor A2a [2], 4% in assay [3] and 24% in assay [4].

Take `COc1cccc2cc(C(=O)NCCCO)c(=N)oc12`: the inhibition in assay [1] was 47%; on Adenosine receptor A2a [2] it was more than 70%; in assay [3], 42%; in assay [4], 1%. At Adenosine receptor A2a [5], this compound showed a Ki of 0.631 µM.

As for `CCC(CO)NC(=O)c1cc2cc(Cl)ccc2oc1=N` (stereo not drawn), the inhibition was found to be 7% in assay [1], 15% on Adenosine receptor A2a [2], 9% in assay [3] and 0% in assay [4].

`N=c1oc2ccc(Br)cc2cc1C(=O)NCC(O)CO` (stereo not drawn): the inhibition in assay [1] was 11%; at Adenosine receptor A2a [2] it was 8%; in assay [3] it was 4%; in assay [4], 10%.

Consider `N=c1oc2ccc(Br)cc2cc1C(=O)NC1CCCCC1`, for which the inhibition is 5% in assay [1], 1% at Adenosine receptor A2a [2], 10% in assay [3] and 8% in assay [4].

As for `COc1cccc2cc(C(=O)Nc3c(C#N)ncn3-c3ccccc3)c(=N)oc12`, the inhibition was 33% in assay [1], more than 70% at Adenosine receptor A2a [2], 9% in assay [3] and 40% in assay [4]. The compound also showed a Ki at Adenosine receptor A2a [5] of 1 µM.

For the compound `COc1cccc2cc(C(C)=O)c(=O)oc12`, the inhibition in assay [1] was determined as 10%; at Adenosine receptor A2a [2], 1%; in assay [3], 15%; in assay [4], 1%.

With `COc1cccc2cc(C(=O)NCCO)c(=N)oc12`, the inhibition in assay [1] is 47%; at Adenosine receptor A2a [2], more than 70%; in assay [3], 65%; in assay [4], 23%. This compound showed a Ki at Adenosine receptor A2a [5] of 1 µM.

Regarding `O=C(NCC(O)CO)c1cc2cc(Cl)ccc2oc1=O` (stereo not drawn), the inhibition worked out at 21% in assay [1], 2% on Adenosine receptor A2a [2], 23% in assay [3] and 1% in assay [4].

On to `CCOC(CNC(=O)c1cc2cccc(OC)c2oc1=N)OCC`, for which the inhibition in assay [1] was 40%; on Adenosine receptor A2a [2], more than 70%; in assay [3] it was 51%; in assay [4], 15%. At Adenosine receptor A2a [5], this compound showed a Ki of 1.58 µM.

Take `COc1cccc2c1OC(C)(O)C(C(C)=O)=C2` (stereo not drawn): the inhibition was determined as 6% in assay [1], 10% on Adenosine receptor A2a [2], 24% in assay [3] and 30% in assay [4].

In the case of `O=C(NCC(O)CO)c1cc2cccc(O)c2oc1=O` (stereo not drawn), the inhibition was 4% in assay [1], 11% at Adenosine receptor A2a [2], 29% in assay [3] and 22% in assay [4].

`N=c1oc2ccc(Br)cc2cc1C(=O)NC1CCCC1`: the inhibition in assay [1] came out at 17%; at Adenosine receptor A2a [2], 5%; in assay [3] it was 28%; in assay [4], 0%.

In the case of `COCCNC(=O)c1cc2cc(Cl)ccc2oc1=N`, the inhibition in assay [1] amounted to 17%; at Adenosine receptor A2a [2], 10%; in assay [3], 9%; in assay [4], 13%.

In the case of `O=C(NCCCN1CCN(CCCNC(=O)c2cc3ccccc3oc2=O)CC1)c1cc2ccccc2oc1=O`, the inhibition came out at 9% in assay [1], 1% on Adenosine receptor A2a [2], 22% in assay [3] and 15% in assay [4].

On to `COc1ccc(-n2cnc(C#N)c2NC(=O)c2cc3cccc(OC)c3oc2=N)cc1`, for which the inhibition in assay [1] was 37%; at Adenosine receptor A2a [2], 58%; in assay [3], 5%; in assay [4], 42%.

As to `O=C(NCCCO)c1cc2ccccc2oc1=O`, the inhibition in assay [1] is 24%; at Adenosine receptor A2a [2], 10%; in assay [3], 19%; in assay [4], 6%.
